Data on 34 molecules can be found in ChEMBL document CHEMBL3421585, “Structure-Based Design of Potent and Selective Inhibitors of the Metabolic Kinase PFKFB3” (J Med Chem, 2015).

By IC50 is commonly meant the point on the concentration scale where inhibition reaches its midpoint. In general, logD refers to the decadic logarithm of the distribution of all forms, ionised or not, between an organic phase and buffer at a given pH.

Data set [1] addresses 6-phosphofructo-2-kinase/fructose-2,6-bisphosphatase 2 (Homo sapiens, UniProt O60825). The experiment in a line: Inhibition of recombinant human PFKFB2 using fructose 6 phosphate as substrate assessed as ADP generation after 1 hr by ADP Glo assay. In general terms: In ADP-Glo the light output rises with the ADP produced.
For data set [2], the target named is T1, 6-phosphofructo-2-kinase/fructose-2,6-bisphosphatase 3 (Homo sapiens, UniProt Q16875). Nature of the data set: Inhibition of recombinant human PFKFB3 using fructose 6 phosphate as substrate assessed as ADP generation after 1 hr by ADP Glo assay.
T1 sequence (Q16875 whole entry): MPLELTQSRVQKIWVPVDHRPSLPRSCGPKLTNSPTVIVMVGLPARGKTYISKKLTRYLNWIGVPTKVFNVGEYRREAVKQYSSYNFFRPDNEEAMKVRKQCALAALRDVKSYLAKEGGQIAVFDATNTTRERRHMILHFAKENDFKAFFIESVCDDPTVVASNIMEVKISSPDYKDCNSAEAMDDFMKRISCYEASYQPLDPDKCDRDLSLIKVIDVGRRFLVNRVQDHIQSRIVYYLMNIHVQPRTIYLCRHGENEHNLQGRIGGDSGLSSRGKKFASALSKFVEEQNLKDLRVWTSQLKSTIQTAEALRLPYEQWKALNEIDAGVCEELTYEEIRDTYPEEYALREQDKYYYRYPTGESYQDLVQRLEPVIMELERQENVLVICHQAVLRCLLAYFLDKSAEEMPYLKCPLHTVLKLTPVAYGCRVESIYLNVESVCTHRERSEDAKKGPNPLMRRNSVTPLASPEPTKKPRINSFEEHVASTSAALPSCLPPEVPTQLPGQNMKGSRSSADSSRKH
Data set [3] deals with 6-phosphofructo-2-kinase/fructose-2,6-bisphosphatase 1 (Homo sapiens, UniProt P16118). Nature of the data set: Inhibition of recombinant human PFKFB1 using fructose 6 phosphate as substrate assessed as ADP generation after 1 hr by ADP Glo assay.
6-phosphofructo-2-kinase/fructose-2,6-bisphosphatase 1, sequence (P16118 whole entry): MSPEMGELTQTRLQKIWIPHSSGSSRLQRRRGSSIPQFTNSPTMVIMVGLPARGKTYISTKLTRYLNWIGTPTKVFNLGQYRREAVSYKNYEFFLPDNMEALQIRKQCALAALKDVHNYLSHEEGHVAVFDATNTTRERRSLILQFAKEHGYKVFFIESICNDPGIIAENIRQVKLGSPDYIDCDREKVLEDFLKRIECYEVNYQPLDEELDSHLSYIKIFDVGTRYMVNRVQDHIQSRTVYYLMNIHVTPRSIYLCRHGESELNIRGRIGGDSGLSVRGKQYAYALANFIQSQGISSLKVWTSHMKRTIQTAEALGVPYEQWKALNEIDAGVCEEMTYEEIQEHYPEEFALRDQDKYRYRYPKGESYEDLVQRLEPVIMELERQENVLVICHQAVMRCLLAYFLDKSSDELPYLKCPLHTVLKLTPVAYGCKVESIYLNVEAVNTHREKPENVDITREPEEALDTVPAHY
Data set [4] concerns the target T1, 6-phosphofructo-2-kinase/fructose-2,6-bisphosphatase 3. The experiment in a line: Inhibition of PFKFB3 in human A549 cells assessed as decrease in lactate secretion after 4 hrs. The data set is classed as cell-based. In a few lines:
(§1)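 A549 cells; fructose-1,6-bisphosphate or lactate production measured.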

Data set [5] in a line: Lipophilicity, log D of the compound at pH 7.4. The following applies: buffer.
Data set [6] deals with A549. The experiment in a line: Cytotoxicity against human A549 cells assessed as cell viability after 4 hrs. In kind it is cell-based. Particulars: a549, 4 h.
Data set [7] deals with T1, 6-phosphofructo-2-kinase/fructose-2,6-bisphosphatase 3. The experiment in a line: Inhibition of PFKFB3 in human A549 cells assessed as reduction of fructose-1,6-bisphosphate formation after 4 hrs by MS/MS analysis. The data set is classed as cell-based. In a few lines: as §1

6-phosphofructo-2-kinase/fructose-2,6-bisphosphatase 2, sequence (O60825 whole entry): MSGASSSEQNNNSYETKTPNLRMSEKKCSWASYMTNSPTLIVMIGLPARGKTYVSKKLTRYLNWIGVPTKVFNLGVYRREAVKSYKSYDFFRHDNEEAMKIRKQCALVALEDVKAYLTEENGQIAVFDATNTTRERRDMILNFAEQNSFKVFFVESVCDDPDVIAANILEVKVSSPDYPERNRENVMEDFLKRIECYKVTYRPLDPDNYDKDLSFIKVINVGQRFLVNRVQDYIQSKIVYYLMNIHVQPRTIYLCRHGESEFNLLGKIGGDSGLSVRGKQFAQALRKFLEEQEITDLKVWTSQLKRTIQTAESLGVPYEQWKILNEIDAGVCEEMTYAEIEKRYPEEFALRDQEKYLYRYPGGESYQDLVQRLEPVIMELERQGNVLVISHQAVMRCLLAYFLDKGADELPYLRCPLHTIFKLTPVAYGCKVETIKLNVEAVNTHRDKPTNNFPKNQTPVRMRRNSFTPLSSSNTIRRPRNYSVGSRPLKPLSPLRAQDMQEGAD

As for `CCn1cc(C#N)c2cc(Oc3ccc(NC(=O)CNC)cc3)ccc21`, the IC50 was 24.9 µM in data set [1], 0.83 µM in data set [2], 20.4 µM in data set [3] and more than 30 µM in data set [4]. In addition, in data set [5], the logD is 2.7.
As to `CC(C)Cn1c(N)c(C#N)c2cc(Oc3ccc(NC(=O)CN)cc3)ccc21`, the Activity entry in data set [6] is “Toxic”. For the same molecule, the IC50 in data set [7] is more than 30 µM; in data set [1] it was 2.52 µM; in data set [2] it was 0.177 µM; in data set [3], 3.18 µM; in data set [4], 16.4 µM. For the same molecule, the logD in data set [5] came to 3.2.
On to `CCn1cc(C#N)c2cc(Oc3ccc(NC(=O)[C@H]4CCCN4)cc3)ccc21`, for which the IC50 in data set [1] is more than 100 µM; in data set [2] it was 70.9 µM; in data set [3], more than 100 µM; in data set [4], more than 30 µM. The logD in data set [5] worked out at 2.8.
`CC(C)Cn1cc(C#N)c2cc(S(=O)(=O)c3ccc(NC(=O)[C@@H]4CCCN4)cc3)ccc21`: the IC50 in data set [7] is more than 30 µM; in data set [1], more than 100 µM; in data set [2], 37.7 µM; in data set [3], 0.321 µM; in data set [4], 24.7 µM. The molecule further displayed a logD in data set [5] of 2.9.
`Cn1cc(-c2c[nH]c3ccc(Oc4ccc(NC(=O)[C@@H]5CCCN5)cc4)cc23)cn1`: the IC50 was more than 30 µM in data set [7]; 3.57 µM in data set [1]; 0.114 µM in data set [2]; 27.4 µM in data set [3]; more than 30 µM in data set [4]. This molecule had a logD in data set [5] of 2.3.
On to `CN1Cc2cc(-n3cc(C#N)c4cc(Oc5ccc(NC(=O)[C@@H]6CCCN6)cc5)ccc43)ccc2C1=O`, for which the Activity result in data set [6] is listed as “Non-toxic”. Also, the IC50 in data set [7] is 0.14 µM; in data set [1], 0.108 µM; in data set [2] it was 0.008 µM; in data set [3], 0.701 µM; in data set [4], 2.18 µM. In data set [5], the logD was 3.
As for `CCn1cc(C#N)c2cc(Oc3ccc(NC(=O)[C@@H]4CCN4)cc3)ccc21`, the IC50 in data set [2] stood at 0.086 µM; in data set [3], 3.74 µM; in data set [4], 19.6 µM.
In the case of `N#Cc1c(N)[nH]c2ccc(Oc3ccc(NC(=O)CN)cc3)cc12`, the IC50 in data set [1] is 53.8 µM; in data set [2], 2.32 µM; in data set [3], more than 100 µM. Further, the logD in data set [5] is 1.6.
Regarding `CN(C)CCn1cc(C#N)c2cc(Oc3ccc(NC(=O)[C@@H]4CCCN4)cc3)ccc21`, the IC50 in data set [7] is 7.48 µM; in data set [1], more than 100 µM; in data set [2], 0.256 µM; in data set [3] it was 53.8 µM; in data set [4], more than 30 µM. In addition, in data set [5], the logD was 2.1.
Turning to `CC(C)Cn1cc(C#N)c2cc(Nc3ccc(NC(=O)[C@@H]4CCCN4)cc3)ccc21`, the IC50 in data set [1] was 6.15 µM; in data set [2], 1.57 µM; in data set [3] it was 36.6 µM; in data set [4], more than 30 µM. In data set [5], this molecule registered a logD of 2.7.
With `N#Cc1cn(Cc2ccccc2)c2ccc(Oc3ccc(NC(=O)[C@@H]4CCCN4)cc3)cc12`, the Activity result in data set [6] was “Toxic”. In addition, the IC50 in data set [1] was determined as 0.188 µM; in data set [2], 0.02 µM; in data set [3] it was 1.83 µM; in data set [4], 6.95 µM. In addition, the logD in data set [5] turned out to be 3.9.
For `N#Cc1cn(CC2CCOCC2)c2ccc(Oc3ccc(NC(=O)[C@@H]4CCCN4)cc3)cc12`, the IC50 in data set [7] is 0.633 µM; in data set [1], 0.429 µM; in data set [2] it was 0.048 µM; in data set [3] it was 3.47 µM; in data set [4] it was more than 30 µM. Further, the logD in data set [5] stood at 2.8.
On to `CC(C)Cn1cc(C#N)c2cc(Cc3ccc(NC(=O)[C@@H]4CCCN4)cc3)ccc21`, for which the IC50 was more than 30 µM in data set [7]; 1.45 µM in data set [1]; 0.199 µM in data set [2]; 5.92 µM in data set [3]; more than 30 µM in data set [4]. The logD in data set [5] turned out to be 3.9.
`Cn1cc(-c2cn(C)c3ccc(Oc4ccc(NC(=O)[C@@H]5CCCN5)cc4)cc23)cn1`: in data set [6], the Activity result was “Non-toxic”. In addition, the IC50 in data set [7] stood at 0.979 µM; in data set [1], 0.818 µM; in data set [2], 0.021 µM; in data set [3], 2.35 µM; in data set [4], 9.71 µM. The molecule further had a logD in data set [5] of 1.9.
For the molecule `CCn1cc(C#N)c2cc(Oc3ccc(NC(=O)CN)cc3)ccc21`, the IC50 in data set [1] is 22.8 µM; in data set [2], 0.562 µM; in data set [3], 18.4 µM; in data set [4], more than 30 µM. The molecule further had a logD in data set [5] of 2.5.
In the case of `Cc1noc(C)c1Cn1cc(C#N)c2cc(Oc3ccc(NC(=O)[C@@H]4CCCN4)cc3)ccc21`, the IC50 is 0.281 µM in data set [7]; 0.159 µM in data set [1]; 0.011 µM in data set [2]; 1.13 µM in data set [3]; more than 30 µM in data set [4]. Besides, the logD in data set [5] was determined as 2.8.
As to `CCn1cc(C#N)c2cc(Oc3ccc(N(C)C(=O)[C@@H]4CCCN4)cc3)ccc21`, the IC50 is 76.5 µM in data set [1], 23.1 µM in data set [2], 72.3 µM in data set [3] and more than 30 µM in data set [4]. The molecule also showed a logD in data set [5] of 1.9.
`CCn1cc(C#N)c2cc(Oc3ccc(NC(=O)CN(C)C)cc3)ccc21`: the IC50 is 76.1 µM in data set [1], 9.83 µM in data set [2], 62.9 µM in data set [3] and more than 30 µM in data set [4].
`CNC(=O)Cn1cc(C#N)c2cc(Oc3ccc(NC(=O)[C@@H]4CCCN4)cc3)ccc21`: the IC50 is 14 µM in data set [7]; 2.35 µM in data set [1]; 0.111 µM in data set [2]; 16.9 µM in data set [3]; more than 30 µM in data set [4]. The same molecule registered a logD in data set [5] of 1.4.
For the molecule `CC(=O)Nc1ccc(Oc2ccc3[nH]c(N)c(C#N)c3c2)cc1`, the IC50 in data set [1] was more than 100 µM; in data set [2], more than 100 µM; in data set [3] it was 24 µM. In addition, in data set [5], the logD was determined as 2.8.
For `CC(C)Cn1cc(C#N)c2cc(Sc3ccc(NC(=O)[C@@H]4CCCN4)cc3)ccc21`, the Activity result in data set [6] is on record as “Toxic”. The IC50 in data set [1] amounted to 0.19 µM; in data set [2] it was 0.111 µM; in data set [3] it was 1.66 µM; in data set [4], 14 µM. Further, in data set [5], the logD is more than 4.3.
In the case of `CCn1c(N)c(C#N)c2cc(Oc3ccc(NC(=O)CN)cc3)ccc21`, the IC50 is more than 30 µM in data set [7]; 9.18 µM in data set [1]; 0.514 µM in data set [2]; 25 µM in data set [3]; more than 30 µM in data set [4]. Besides, the logD in data set [5] amounted to 2.
Turning to `CC(C)Cn1cc(C#N)c2cc(N(C)c3ccc(NC(=O)[C@@H]4CCCN4)cc3)ccc21`, the Activity entry in data set [6] was “Toxic”. In addition, the IC50 was more than 30 µM in data set [7]; 0.141 µM in data set [1]; 0.075 µM in data set [2]; 5 µM in data set [3]; 13.7 µM in data set [4]. Besides, the logD in data set [5] is 3.8.
In the case of `N#Cc1c(N)n(Cc2ccccc2)c2ccc(Oc3ccc(NC(=O)CN)cc3)cc12`, the Activity entry in data set [6] is “Toxic”. In addition, the IC50 in data set [7] is more than 30 µM; in data set [1] it was 1.48 µM; in data set [2] it was 0.104 µM; in data set [3], 2.66 µM; in data set [4], 12.6 µM. In data set [5], this molecule returned a logD of 2.9.
Take `N#Cc1c(N)[nH]c2ccc(Oc3ccc(NC(=O)[C@H](N)CO)cc3)cc12`: the IC50 in data set [1] is more than 100 µM; in data set [2], more than 100 µM; in data set [3] it was 61.5 µM. For the same molecule, the logD in data set [5] worked out at 1.6.
For the molecule `CN(C)C(=O)Cn1c(N)c(C#N)c2cc(Oc3ccc(NC(=O)CN)cc3)ccc21`, the IC50 was more than 30 µM in data set [7]; 6.84 µM in data set [1]; 0.343 µM in data set [2]; 2.53 µM in data set [3]; more than 30 µM in data set [4]. Also, the logD in data set [5] was 0.5.
Take `N#Cc1c(N)[nH]c2ccc(Oc3ccc(NC(=O)[C@@H](N)CO)cc3)cc12`: the IC50 was more than 30 µM in data set [7]; 26.9 µM in data set [1]; 0.575 µM in data set [2]; 51.1 µM in data set [3]; more than 30 µM in data set [4]. The molecule also gave a logD in data set [5] of 1.9.
On to `Cc1noc(C)c1Cn1nc(C#N)c2cc(Oc3ccc(NC(=O)[C@@H]4CCCN4)cc3)ccc21`, for which the IC50 is 0.067 µM in data set [7], 0.025 µM in data set [1], 0.003 µM in data set [2] and 0.191 µM in data set [3].
In the case of `O=C(/C=C/c1cccnc1)c1ccncc1`, in data set [2], the IC50 is more than 100 µM.
Take `N#Cc1c[nH]c2ccc(Oc3ccc(NC(=O)CN)cc3)cc12`: the IC50 was 63.2 µM in data set [1], 2.01 µM in data set [2] and 37.6 µM in data set [3]. For the same molecule, the logD in data set [5] was 2.1.
Take `Cn1c(N)c(C#N)c2cc(Oc3ccc(NC(=O)CN)cc3)ccc21`: the IC50 is 21.1 µM in data set [1], 0.815 µM in data set [2], 38.2 µM in data set [3] and more than 30 µM in data set [4]. For the same molecule, in data set [5], the logD amounted to 1.9.
As for `N#Cc1cn(-c2ccccc2)c2ccc(Oc3ccc(NC(=O)[C@@H]4CCCN4)cc3)cc12`, the Activity result in data set [6] is “Toxic”. Moreover, the IC50 in data set [1] was determined as 0.374 µM; in data set [2], 0.027 µM; in data set [3] it was 1.93 µM; in data set [4], 8.71 µM. The same molecule returned a logD in data set [5] of more than 4.3.
Turning to `CCn1cc(C#N)c2cc(Oc3ccc(NC(=O)[C@@H]4CCCCN4)cc3)ccc21`, the IC50 in data set [1] is 22 µM; in data set [2], 2.2 µM; in data set [3], 86.3 µM; in data set [4], more than 30 µM. In data set [5], the logD is 2.7.
For the molecule `CCn1cc(C#N)c2cc(Oc3ccc(NC(=O)[C@@H]4CCC(=O)N4)cc3)ccc21`, the IC50 was 23.7 µM in data set [1], 0.531 µM in data set [2], more than 100 µM in data set [3] and more than 30 µM in data set [4].
